# In ChEMBL document CHEMBL1177759, “Design and synthesis of disubstituted (4-piperidinyl)-piperazine derivatives as potent acetyl-CoA carboxylase inhibitors” (Bioorg Med Chem Lett, 2010):
# Columns and labels:
# Acetyl-CoA carboxylase = Acetyl-CoA carboxylase (Homo sapiens, UniProt Q13085+O00763); assay: Inhibition of human ACC1/2-mediated malonyl-CoA synthesis; format: protein assay
# In short: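 Partially purified human liver ACC enzymes; read-out is malonyl-CoA synthesis by ACC1/2; IC50 taken as mean of at least two independent experiments.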
# [1] = Metabolic stability in human liver microsomes assessed as compound remaining after 15 mins; format: ADME, Microsome; conditions: read-out: Stability
# In short: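 Compound at […] incubated 15 min at 37 °C with human liver microsomes at 1 mg protein/mL. Cofactors: 1.5 mM glucose-6-phosphate, 0.16 mM NADP, 1 U/mL G6P dehydrogenase. Buffer: 250 mM phosphate, 2.4 mM MgCl2, 69 mM KCl. Parent measured by LC-MS/MS; % remaining relative to 0 min.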
# [2] = Permeability by PAMPA method; format: ADME; conditions: read-out: permeability
# In short: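 Parallel artificial membrane permeation at pH 6.2; effective permeability Pe reported in 10^-6 cm/s.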
# [3] = Inhibition of human ACC in HepG2 cells assessed as decrease in fatty acid synthesis by [14C]acetate incorporation assay; format: cell-based
# In short: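 HepG2 cells; fatty acid synthesis followed as loss of [14C]acetate incorporation into cellular lipids; IC50 derived.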
IC50 (Acetyl-CoA carboxylase),SMILES,other results
127 nM,CC(=O)N1CCC(C(=O)N2CCC(N3CCN(C(=O)c4cc(-c5ccccc5)nc(-c5ccc6c(c5)c(C)cn6C)c4)CC3)CC2)CC1,–
33 nM,CC(=O)N1CCC(C(=O)N2CCC(N3CCN(C(=O)c4cc(-c5ccccc5)nc(-c5ccc6[nH]c(C)c(C)c6c5)c4)CC3)CC2)CC1,remaining at 0.25 h [1]: 99%
105 nM,CC(=O)N1CCC(C(=O)N2CCC(N3CCN(C(=O)c4cc(-c5ccccc5)nc(-c5ccc6c(c5)c(C)c(C)n6C)c4)CC3)CC2)CC1,–
169 nM,CCc1c(C)[nH]c2ccc(-c3cc(C(=O)N4CCN(C5CCN(C(=O)C6CCN(C(C)=O)CC6)CC5)CC4)cc(-c4ccccc4)n3)cc12,–
9.7 nM,CC(=O)N1CCC(C(=O)N2CCC(N3CCN(C(=O)c4cc(-c5ccccc5)nc(-c5ccc6[nH]c(C)c(C#N)c6c5)c4)CC3)CC2)CC1,–
8.4 nM,CC(=O)N1CCC(C(=O)N2CCC(N3CCN(C(=O)c4cc(-c5ccccc5)nc(-c5ccc6[nH]c(CN(C)C)c(C)c6c5)c4)CC3)CC2)CC1,–
72 nM,CC(=O)N1CCC(C(=O)N2CCC(N3CCN(C(=O)c4cc(-c5ccc(C(F)(F)F)cc5)nc(-c5ccc6[nH]ccc6c5)c4)CC3)CC2)CC1,–
49 nM,CC(=O)N1CCC(C(=O)N2CCC(N3CCN(C(=O)c4cc(-c5ccc(C)c(F)c5)nc(-c5ccc6[nH]ccc6c5)c4)CC3)CC2)CC1,–
30 nM,COc1ccc(-c2cc(C(=O)N3CCN(C4CCN(C(=O)C5CCN(C(C)=O)CC5)CC4)CC3)cc(-c3ccc4[nH]ccc4c3)n2)cc1OC,–
69 nM,CC(=O)N1CCC(C(=O)N2CCC(N3CCN(C(=O)c4cc(-c5ccccc5)nc(-c5ccc6c(ccn6C)c5)c4)CC3)CC2)CC1,remaining at 0.25 h [1]: 85%
59 nM,CC(=O)N1CCC(C(=O)N2CCC(N3CCN(C(=O)c4cc(-c5ccccc5)nc(-c5ccc6[nH]c(C)cc6c5)c4)CC3)CC2)CC1,–
36 nM,CC(=O)N1CCC(C(=O)N2CCC(N3CCN(C(=O)c4cc(-c5ccccc5)nc(-c5ccc6[nH]cc(C)c6c5)c4)CC3)CC2)CC1,remaining at 0.25 h [1]: 72%
117 nM,CC(=O)N1CCC(C(=O)N2CCC(N3CCN(C(=O)c4cc(-c5ccccc5)nc(-c5ccc6c(c5)cc(C)n6C)c4)CC3)CC2)CC1,–
57 nM,CC(=O)N1CCC(C(=O)N2CCC(N3CCN(C(=O)c4cc(-c5ccccc5)nc(-c5ccc6cn[nH]c6c5)c4)CC3)CC2)CC1,–
54 nM,CC(=O)N1CCC(C(=O)N2CCC(N3CCN(C(=O)c4cc(-c5ccccc5)nc(-c5ccc6c(c5)CC(=O)N6)c4)CC3)CC2)CC1,–
33 nM,CC(=O)N1CCC(C(=O)N2CCC(N3CCN(C(=O)c4cc(-c5cccc(F)c5)nc(-c5ccc6[nH]ccc6c5)c4)CC3)CC2)CC1,Papp [2]: 19.9 ×10⁻⁶ cm/s
48 nM,CC(=O)N1CCC(C(=O)N2CCC(N3CCN(C(=O)c4cc(-c5ccc(F)cc5)nc(-c5ccc6[nH]ccc6c5)c4)CC3)CC2)CC1,Papp [2]: 44.3 ×10⁻⁶ cm/s

IC50 (Acetyl-CoA carboxylase),SMILES,other results
37 nM,CC(=O)N1CCC(C(=O)N2CCC(N3CCN(C(=O)c4cc(-c5cccc(C)c5)nc(-c5ccc6[nH]ccc6c5)c4)CC3)CC2)CC1,Papp [2]: 28.1 ×10⁻⁶ cm/s
30 nM,CC(=O)N1CCC(C(=O)N2CCC(N3CCN(C(=O)c4cc(-c5ccc(C)cc5)nc(-c5ccc6[nH]ccc6c5)c4)CC3)CC2)CC1,Papp [2]: 39.8 ×10⁻⁶ cm/s
32 nM,COc1cccc(-c2cc(C(=O)N3CCN(C4CCN(C(=O)C5CCN(C(C)=O)CC5)CC4)CC3)cc(-c3ccc4[nH]ccc4c3)n2)c1,–
21 nM,COc1ccc(-c2cc(C(=O)N3CCN(C4CCN(C(=O)C5CCN(C(C)=O)CC5)CC4)CC3)cc(-c3ccc4[nH]ccc4c3)n2)cc1,Papp [2]: 21.5 ×10⁻⁶ cm/s
100 nM,CC(=O)N1CCC(C(=O)N2CCC(N3CCN(C(=O)c4cc(-c5cccc(C(F)(F)F)c5)nc(-c5ccc6[nH]ccc6c5)c4)CC3)CC2)CC1,–
80 nM,CC(=O)N1CCC(C(=O)N2CCC(N3CCN(C(=O)c4cc(-c5ccccc5)nc(-c5ccc(C(N)=O)cc5)c4)CC3)CC2)CC1,–
27 nM,CC(=O)N1CCC(C(=O)N2CCC(N3CCN(C(=O)c4cc(-c5ccccc5)nc(-c5ccc(CCO)cc5)c4)CC3)CC2)CC1,IC50 [3]: 1620 nM
75 nM,CC(=O)N1CCC(C(=O)N2CCC(N3CCN(C(=O)c4cc(-c5ccccc5)nc(-c5ccc(CC(=O)O)cc5)c4)CC3)CC2)CC1,–
47 nM,CC(=O)N1CCC(C(=O)N2CCC(N3CCN(C(=O)c4cc(-c5ccccc5)nc(-c5ccc(OCCO)cc5)c4)CC3)CC2)CC1,–
70 nM,CC(=O)N1CCC(C(=O)N2CCC(N3CCN(C(=O)c4cc(-c5ccccc5)nc(-c5ccc(CCCO)cc5)c4)CC3)CC2)CC1,–
55 nM,CC(=O)N1CCC(C(=O)N2CCC(N3CCN(C(=O)c4cc(-c5ccccc5)nc(-c5ccc6[nH]ccc6c5)c4)CC3)CC2)CC1,remaining at 0.25 h [1]: 64%; Papp [2]: 46.5 ×10⁻⁶ cm/s
47 nM,CC(=O)N1CCC(C(=O)N2CCC(N3CCN(C(=O)c4cc(-c5ccccc5)nc(-c5ccc6cc[nH]c6c5)c4)CC3)CC2)CC1,–
42 nM,CC(=O)N1CCC(C(=O)N2CCC(N3CCN(C(=O)c4cc(-c5ccccc5)nc(-c5ccc6[nH]ncc6c5)c4)CC3)CC2)CC1,–
47 nM,CC(=O)N1CCC(C(=O)N2CCC(N3CCN(C(=O)c4cc(-c5ccccc5)nc(-c5ccc(O)cc5)c4)CC3)CC2)CC1,–
47 nM,CC(=O)N1CCC(C(=O)N2CCC(N3CCN(C(=O)c4cc(-c5ccccc5)nc(-c5cccc(CO)c5)c4)CC3)CC2)CC1,–
42 nM,CC(=O)N1CCC(C(=O)N2CCC(N3CCN(C(=O)c4cc(-c5ccccc5)nc(-c5ccc(CO)cc5)c4)CC3)CC2)CC1,–
